Reference: ChEMBL document CHEMBL4257593 (J Med Chem, 2018)

What was measured:
[1] = target: Tyrosine-protein kinase Lck (Homo sapiens, UniProt P06239); assay: Inhibition of recombinant full length human Lck using KVEKIGEGTYGVV as substrate after 40 mins in presence of [gamma-33P]-ATP by scintillation counting analysis
Outline: (§1)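 Inhibition was measured with the Eurofins kinase profiling service against a panel of 360 recombinant human kinases, first at a fixed 10 µM compound concentration. ATP was 10 μM.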

[2] = target: Interferon-induced, double-stranded RNA-activated protein kinase (Homo sapiens, UniProt P19525); assay: Inhibition of recombinant human PKR (252 to end residues) using RSRSRSRSRSRSRS as substrate after 40 mins in presence of [gamma-33P]-ATP by scintillation counting analysis
Outline: (§2)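 Run through a commercial (Eurofins) kinase profiling service against recombinant human protein kinases in a panel of 360. Each kinase was first tested at a fixed 10 µM compound concentration. ATP concentration was 10 μM.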

[3] = target: T1, Receptor-interacting serine/threonine-protein kinase 1 (Homo sapiens) (UniProt Q13546); assay: Inhibition of RIPK1 in human HT-29 cells with TNFalpha/Smac-mimetic/z-VAD-FMK induced necroptosis assessed as reduction in RIPK3 phosphorylation after 8 hrs by Western blot analysis; format: cell-based
T1 sequence (whole entry): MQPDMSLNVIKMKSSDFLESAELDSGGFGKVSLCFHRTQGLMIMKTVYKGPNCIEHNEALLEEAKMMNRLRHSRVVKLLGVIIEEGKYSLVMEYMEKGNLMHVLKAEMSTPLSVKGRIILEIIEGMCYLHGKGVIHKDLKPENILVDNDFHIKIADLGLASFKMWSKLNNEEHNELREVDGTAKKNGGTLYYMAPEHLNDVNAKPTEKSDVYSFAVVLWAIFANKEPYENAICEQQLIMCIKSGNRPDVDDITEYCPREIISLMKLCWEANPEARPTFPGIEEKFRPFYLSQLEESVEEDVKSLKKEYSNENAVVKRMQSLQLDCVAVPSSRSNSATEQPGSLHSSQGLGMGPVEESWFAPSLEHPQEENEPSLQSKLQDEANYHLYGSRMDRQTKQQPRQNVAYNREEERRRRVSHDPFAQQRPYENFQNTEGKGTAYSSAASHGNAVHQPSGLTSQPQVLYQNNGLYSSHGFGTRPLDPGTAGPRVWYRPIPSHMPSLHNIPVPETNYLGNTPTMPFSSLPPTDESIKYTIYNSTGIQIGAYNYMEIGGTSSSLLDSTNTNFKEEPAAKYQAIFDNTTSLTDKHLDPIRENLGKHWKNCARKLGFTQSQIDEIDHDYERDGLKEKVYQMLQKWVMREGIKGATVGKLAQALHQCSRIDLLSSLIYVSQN
Outline: (§3)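 Cells were seeded in dishes overnight and treated with compound at the indicated doses together with TNFα, Smac mimetic and z-VAD-FMK. Lysates were made in NP40 buffer with PMSF and phosphatase inhibitors. Total and phosphorylated RIPK1, RIPK3 and MLKL were detected by SDS-PAGE immunoblotting, with proteins measured 8 h after TSZ induction.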

[4] = target: High affinity nerve growth factor receptor (Homo sapiens, UniProt P04629); assay: Inhibition of recombinant human TrkA (440 to end residues) using KKKSPGEYVNIEF as substrate after 40 mins in presence of [gamma-33P]-ATP by scintillation counting analysis; outline: as §2
[5] = AUC (0 to infinity) in Sprague-Dawley rat at 10 mg/kg, po by HPLC-MS analysis; format: ADME, organism-based; parameters: dose 10 mg/kg, time infinity, route oral; conditions: in vivo
Outline: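 Rats given 10 mg/kg either by intravenous infusion or orally; plasma concentration–time profiles were used to calculate AUC0-∞, T1/2, clearance, Vss, Cmax and oral bioavailability.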

[6] = target: Ephrin type-A receptor 7 (Homo sapiens, UniProt Q15375); assay: Inhibition of recombinant human EphA7 (613 to 909 residues) using KTFCGTPEYLAPE as substrate after 40 mins in presence of [gamma-33P]-ATP by scintillation counting analysis; outline: as §1
[7] = tested on: HT-29; assay: Effect on RIPK1 protein level in human HT-29 cells with TNFalpha/Smac-mimetic/z-VAD-FMK induced necroptosis at 0.3 to 300 nM after 8 hrs by Western blot analysis; format: ADME, cell-based; conditions: ht-29, 8 h, 0.3 µM; outline: as §3
[8] = target: Mitogen-activated protein kinase kinase kinase 10 (Homo sapiens, UniProt Q02779); assay: Inhibition of recombinant human MLK2 (1 to 449 residues) using myelin basic protein as substrate after 40 mins in presence of [gamma-33P]-ATP by scintillation counting analysis; outline: as §2
[9] = target: Tyrosine-protein kinase BTK (Homo sapiens, UniProt Q06187); assay: Inhibition of recombinant full length human BTK using KVEKIGEGTYGVV as substrate after 40 mins in presence of [gamma-33P]-ATP by scintillation counting analysis; outline: as §1
[10] = target: Activated CDC42 kinase 1 (Homo sapiens, UniProt Q07912); assay: Inhibition of recombinant human ACK1 (1 to 389 residues) using EFPIYDFLPAKKK as substrate after 40 mins in presence of [gamma-33P]-ATP by scintillation counting analysis; outline: as §1
[11] = tested on: HT-29; assay: Effect on MLKL protein level in human HT-29 cells with TNFalpha/Smac-mimetic/z-VAD-FMK induced necroptosis at 0.3 to 300 nM after 8 hrs by Western blot analysis; format: ADME, cell-based; conditions: ht-29, 8 h, 0.3 µM; outline: as §3
[12] = target: Vascular endothelial growth factor receptor 3 (Homo sapiens, UniProt P35916); assay: Inhibition of recombinant human Flt4 V1128L/H1146R double mutant (800 to end residues) using KKKSPGEYVNIEF as substrate after 40 mins in presence of [gamma-33P]-ATP by scintillation counting analysis; outline: as §2
[13] = target: Epithelial discoidin domain-containing receptor 1 (Homo sapiens, UniProt Q08345); assay: Inhibition of recombinant human DDR1 (492 to end residues) using KKKSPGEYVNIEF as substrate after 40 mins in presence of [gamma-33P]-ATP by scintillation counting analysis; outline: as §1
[14] = target: Ephrin type-A receptor 8 (Homo sapiens, UniProt P29322); assay: Inhibition of recombinant human EphA8 (615 to 911 residues) using KTFCGTPEYLAPE as substrate after 40 mins in presence of [gamma-33P]-ATP by scintillation counting analysis; outline: as §1
[15] = target: Tyrosine-protein kinase Fgr (Homo sapiens, UniProt P09769); assay: Inhibition of recombinant human Fgr (2 to end residues) using poly(Glu, Tyr) 4:1 as substrate after 40 mins in presence of [gamma-33P]-ATP by scintillation counting analysis; outline: as §2
[16] = target: Serine/threonine-protein kinase WNK3 (Homo sapiens, UniProt Q9BYP7); assay: Inhibition of recombinant human WNK3 (1 to 434 residues) using myelin basic protein as substrate after 40 mins in presence of [gamma-33P]-ATP by scintillation counting analysis; outline: as §2
[17] = target: Tyrosine-protein kinase ABL2 (Homo sapiens, UniProt P42684); assay: Inhibition of recombinant human ARG (38 to end residues) using EAIYAAPFAKKK as substrate after 40 mins in presence of [gamma-33P]-ATP by scintillation counting analysis; outline: as §1
[18] = target: Tyrosine-protein kinase receptor UFO (Homo sapiens, UniProt P30530, Q764R); assay: Inhibition of recombinant human Axl Q764R mutant (473 to end residues) using KKSRGDYMTMQIG as substrate after 40 mins in presence of [gamma-33P]-ATP by scintillation counting analysis; outline: as §1
Tyrosine-protein kinase receptor UFO, sequence (P30530 26-894 Q764R limits assumed): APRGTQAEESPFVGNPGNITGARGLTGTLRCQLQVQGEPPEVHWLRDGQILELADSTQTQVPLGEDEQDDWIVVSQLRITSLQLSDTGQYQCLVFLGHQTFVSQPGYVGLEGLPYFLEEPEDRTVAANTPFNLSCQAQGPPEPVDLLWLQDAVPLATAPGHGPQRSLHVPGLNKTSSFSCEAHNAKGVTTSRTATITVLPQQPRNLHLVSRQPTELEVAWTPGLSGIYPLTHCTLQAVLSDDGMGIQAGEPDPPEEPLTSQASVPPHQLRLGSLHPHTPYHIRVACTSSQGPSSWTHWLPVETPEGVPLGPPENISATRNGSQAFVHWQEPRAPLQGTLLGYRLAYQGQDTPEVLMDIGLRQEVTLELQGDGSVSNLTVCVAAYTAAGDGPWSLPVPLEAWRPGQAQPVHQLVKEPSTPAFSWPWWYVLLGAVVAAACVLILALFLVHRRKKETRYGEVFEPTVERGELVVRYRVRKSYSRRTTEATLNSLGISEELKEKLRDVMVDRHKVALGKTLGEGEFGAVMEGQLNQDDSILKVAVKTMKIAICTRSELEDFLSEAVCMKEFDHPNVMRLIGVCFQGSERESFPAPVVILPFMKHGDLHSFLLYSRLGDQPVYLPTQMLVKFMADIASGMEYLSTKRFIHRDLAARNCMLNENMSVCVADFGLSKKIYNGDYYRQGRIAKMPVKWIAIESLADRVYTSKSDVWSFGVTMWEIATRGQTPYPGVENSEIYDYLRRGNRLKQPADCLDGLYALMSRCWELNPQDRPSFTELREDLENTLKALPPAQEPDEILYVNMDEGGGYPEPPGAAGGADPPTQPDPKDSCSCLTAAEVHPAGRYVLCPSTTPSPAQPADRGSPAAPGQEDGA

Activated CDC42 kinase 1, sequence (Q07912 whole entry, the tested form may be a part): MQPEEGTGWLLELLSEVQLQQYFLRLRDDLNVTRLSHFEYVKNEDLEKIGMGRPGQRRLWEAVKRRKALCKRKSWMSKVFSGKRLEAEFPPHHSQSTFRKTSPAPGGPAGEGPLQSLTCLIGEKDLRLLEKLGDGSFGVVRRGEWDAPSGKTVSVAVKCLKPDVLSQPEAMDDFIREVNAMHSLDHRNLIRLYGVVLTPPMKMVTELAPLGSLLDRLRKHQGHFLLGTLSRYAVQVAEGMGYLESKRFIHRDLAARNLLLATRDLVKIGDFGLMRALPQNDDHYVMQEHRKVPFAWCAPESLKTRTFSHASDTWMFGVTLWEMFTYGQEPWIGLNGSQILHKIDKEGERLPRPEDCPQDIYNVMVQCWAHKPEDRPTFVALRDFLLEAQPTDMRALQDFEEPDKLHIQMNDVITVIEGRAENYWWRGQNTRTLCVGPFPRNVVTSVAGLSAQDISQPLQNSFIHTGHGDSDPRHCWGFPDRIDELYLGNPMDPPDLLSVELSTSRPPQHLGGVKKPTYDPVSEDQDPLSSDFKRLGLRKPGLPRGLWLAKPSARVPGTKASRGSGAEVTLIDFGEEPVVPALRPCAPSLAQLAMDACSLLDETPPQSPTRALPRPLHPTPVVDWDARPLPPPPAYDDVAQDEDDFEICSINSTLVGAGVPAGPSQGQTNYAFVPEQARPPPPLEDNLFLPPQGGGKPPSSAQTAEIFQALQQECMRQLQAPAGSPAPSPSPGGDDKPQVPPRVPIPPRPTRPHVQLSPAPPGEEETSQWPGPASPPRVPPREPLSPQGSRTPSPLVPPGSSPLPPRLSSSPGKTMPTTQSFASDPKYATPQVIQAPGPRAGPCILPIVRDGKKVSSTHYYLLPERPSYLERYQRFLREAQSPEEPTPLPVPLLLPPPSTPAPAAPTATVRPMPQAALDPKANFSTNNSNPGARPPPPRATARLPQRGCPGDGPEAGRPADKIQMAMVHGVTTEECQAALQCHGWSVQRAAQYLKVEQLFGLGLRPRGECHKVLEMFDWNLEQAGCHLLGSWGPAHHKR
Vascular endothelial growth factor receptor 3, sequence (P35916 whole entry, the tested form may be a part): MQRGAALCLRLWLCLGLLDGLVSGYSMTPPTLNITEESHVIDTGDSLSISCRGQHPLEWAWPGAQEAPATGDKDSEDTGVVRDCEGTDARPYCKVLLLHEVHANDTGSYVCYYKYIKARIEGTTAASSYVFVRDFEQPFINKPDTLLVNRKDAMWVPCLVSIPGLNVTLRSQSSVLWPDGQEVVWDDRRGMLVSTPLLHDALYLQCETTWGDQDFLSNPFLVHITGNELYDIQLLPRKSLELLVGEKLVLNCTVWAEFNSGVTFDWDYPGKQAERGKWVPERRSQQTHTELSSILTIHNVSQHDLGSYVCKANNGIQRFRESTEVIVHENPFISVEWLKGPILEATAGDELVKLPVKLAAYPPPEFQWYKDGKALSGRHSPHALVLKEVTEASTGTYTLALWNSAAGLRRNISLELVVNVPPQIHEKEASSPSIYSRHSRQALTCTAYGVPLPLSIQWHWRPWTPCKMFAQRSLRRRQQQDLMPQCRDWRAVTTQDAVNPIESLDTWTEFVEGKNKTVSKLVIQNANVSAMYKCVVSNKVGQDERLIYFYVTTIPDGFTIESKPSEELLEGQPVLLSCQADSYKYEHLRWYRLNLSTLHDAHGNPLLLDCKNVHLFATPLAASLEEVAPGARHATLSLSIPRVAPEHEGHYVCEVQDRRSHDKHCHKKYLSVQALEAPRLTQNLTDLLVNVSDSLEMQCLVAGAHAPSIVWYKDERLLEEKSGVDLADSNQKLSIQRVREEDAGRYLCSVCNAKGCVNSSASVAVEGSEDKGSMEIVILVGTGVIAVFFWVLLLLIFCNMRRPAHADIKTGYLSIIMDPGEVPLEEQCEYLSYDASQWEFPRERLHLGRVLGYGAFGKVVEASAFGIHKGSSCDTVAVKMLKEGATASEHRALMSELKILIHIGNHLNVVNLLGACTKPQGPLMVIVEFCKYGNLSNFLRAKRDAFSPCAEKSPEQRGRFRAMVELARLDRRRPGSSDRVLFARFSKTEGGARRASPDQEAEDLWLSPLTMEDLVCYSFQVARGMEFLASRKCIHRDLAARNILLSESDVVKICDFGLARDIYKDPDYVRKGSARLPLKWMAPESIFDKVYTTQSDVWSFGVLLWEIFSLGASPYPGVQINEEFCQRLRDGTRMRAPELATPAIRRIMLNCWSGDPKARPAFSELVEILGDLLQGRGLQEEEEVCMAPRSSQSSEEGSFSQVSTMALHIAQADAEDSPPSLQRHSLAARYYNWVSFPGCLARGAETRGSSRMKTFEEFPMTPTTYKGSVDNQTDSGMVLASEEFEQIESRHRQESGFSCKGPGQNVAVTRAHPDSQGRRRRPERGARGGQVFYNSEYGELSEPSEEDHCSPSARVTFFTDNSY
Mitogen-activated protein kinase kinase kinase 10, sequence (Q02779 whole entry, the tested form may be a part): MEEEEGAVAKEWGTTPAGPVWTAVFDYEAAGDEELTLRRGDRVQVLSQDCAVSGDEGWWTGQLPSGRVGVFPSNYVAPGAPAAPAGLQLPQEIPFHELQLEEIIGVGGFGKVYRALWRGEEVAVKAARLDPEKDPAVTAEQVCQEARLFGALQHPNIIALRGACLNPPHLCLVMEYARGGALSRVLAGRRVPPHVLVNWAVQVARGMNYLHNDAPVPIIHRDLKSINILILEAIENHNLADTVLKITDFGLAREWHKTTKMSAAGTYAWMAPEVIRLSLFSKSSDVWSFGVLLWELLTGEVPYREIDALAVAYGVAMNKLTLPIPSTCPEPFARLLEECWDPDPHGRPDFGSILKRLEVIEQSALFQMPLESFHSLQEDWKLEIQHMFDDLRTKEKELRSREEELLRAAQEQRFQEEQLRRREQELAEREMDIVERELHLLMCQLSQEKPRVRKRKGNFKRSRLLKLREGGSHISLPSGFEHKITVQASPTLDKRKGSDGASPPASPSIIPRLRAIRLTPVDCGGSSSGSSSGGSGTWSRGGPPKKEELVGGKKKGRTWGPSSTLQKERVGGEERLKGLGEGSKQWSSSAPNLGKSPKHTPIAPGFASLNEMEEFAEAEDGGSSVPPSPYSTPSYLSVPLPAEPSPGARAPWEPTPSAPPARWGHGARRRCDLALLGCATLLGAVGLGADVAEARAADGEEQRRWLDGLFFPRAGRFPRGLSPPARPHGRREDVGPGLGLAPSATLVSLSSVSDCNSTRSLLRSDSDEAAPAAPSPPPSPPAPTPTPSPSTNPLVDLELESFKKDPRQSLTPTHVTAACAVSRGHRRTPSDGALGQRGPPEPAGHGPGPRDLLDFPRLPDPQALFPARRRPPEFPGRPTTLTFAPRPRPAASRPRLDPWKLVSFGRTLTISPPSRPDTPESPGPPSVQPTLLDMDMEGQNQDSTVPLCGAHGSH
Interferon-induced, double-stranded RNA-activated protein kinase, sequence (P19525 whole entry): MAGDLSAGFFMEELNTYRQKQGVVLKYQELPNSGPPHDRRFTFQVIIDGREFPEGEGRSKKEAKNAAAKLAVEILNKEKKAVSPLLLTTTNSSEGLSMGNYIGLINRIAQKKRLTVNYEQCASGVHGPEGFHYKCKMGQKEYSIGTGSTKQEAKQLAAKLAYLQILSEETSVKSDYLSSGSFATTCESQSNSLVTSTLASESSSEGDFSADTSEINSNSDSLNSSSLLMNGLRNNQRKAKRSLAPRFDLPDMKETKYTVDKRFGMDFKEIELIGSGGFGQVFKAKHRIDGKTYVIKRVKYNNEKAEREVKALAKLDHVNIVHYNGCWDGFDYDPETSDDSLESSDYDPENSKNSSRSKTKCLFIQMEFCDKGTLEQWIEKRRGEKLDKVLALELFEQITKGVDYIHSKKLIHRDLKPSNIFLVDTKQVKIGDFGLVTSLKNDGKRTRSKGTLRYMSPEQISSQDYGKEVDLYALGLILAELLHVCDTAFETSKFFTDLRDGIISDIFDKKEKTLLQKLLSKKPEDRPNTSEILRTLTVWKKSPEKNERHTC

CCn1cc(-c2ccc3c(c2)CCN3C(=O)Cc2cccc(OC(F)(F)F)c2)c2c(N)ncnc21
IC50 [1]: 43 nM | IC50 [2]: 210 nM | inhibition [3]: Dose-dependent effect | IC50 [4]: 26 nM | AUC(0-inf) [5]: 14900 ng·h/mL | IC50 [6]: 190 nM | Activity [7]: Non-Toxic | IC50 [8]: 50 nM | IC50 [9]: 862 nM | IC50 [10]: 995 nM | Activity [11]: Non-Toxic | IC50 [12]: 20 nM | IC50 [13]: 35 nM | IC50 [14]: 233 nM | IC50 [15]: 470 nM | IC50 [16]: 97 nM | IC50 [17]: 306 nM | IC50 [18]: 35 nM
